Assay results of several laboratories.
Compare with care: the assays were run in different laboratories.
Dipeptidyl peptidase 8: Dipeptidyl peptidase 8 (Homo sapiens, UniProt Q6V1X1)
HTR1D: 5-hydroxytryptamine receptor 1D (HTR1D, Homo sapiens, UniProt P28221)

CCCCCc1cc(O)c2c(c1)OC(C)(CCC=C(C)C)C=C2 (stereo not shown)  IC50 (Polyunsaturated fatty acid 5-lipoxygenase (ALOX5, Homo sapiens, UniProt P09917); enzyme activity; inhibitor): 1.6 µM
CC[C@H]1NC(=O)[C@@H]2CSC(=N2)[C@H](Cc2ccccc2)N(C)C(=O)[C@@H]2CCCN2C(=O)[C@H](C(C)C)N(C)C(=O)[C@H](Cc2ccccc2)OC(=O)[C@H](C)[C@@H](C)NC(=O)[C@@H]([C@@H](C)O)NC(=O)[C@@H](CC(C)C)N(C)C(=O)[C@@H]2CSC1=N2  IC50 (Dipeptidyl peptidase 8; enzyme activity; inhibitor): 6.41 µM
Fc1ccc2onc(C3CCNCC3)c2c1  Ki (Sodium-dependent serotonin transporter (Slc6a4, Rattus norvegicus, UniProt P31652); ligand displacement; radioligand): > 10 µM
Cc1cccc(N2CCN(Cc3coc4ccc(Cl)cc4c3=O)CC2)c1C  Ki (HTR1D; ligand displacement; radioligand): 0.546 µM
OC(c1ccc(F)cc1)C(F)(F)CCN1CCC(O)(c2ccc(Cl)cc2)CC1 (racemic)  Ki (HTR1D; cell-free assay; radioligand): 4.88 µM
COC[C@H]1OC(=O)c2coc3c2[C@@]1(C)C1=C(C3=O)[C@@H]2CCC(=O)[C@@]2(C)C[C@H]1OC(C)=O  Kd (TGF-beta receptor type-2 (TGFBR2, Homo sapiens, UniProt P37173); cell-free assay; competition with immobilised ligand): > 10 µM
CC(C)Cc1ccc([C@@H](C)C(=O)O)cc1  IC50 (Histone acetyltransferase KAT2B (KAT2B, Homo sapiens, UniProt Q92831); enzyme activity; inhibitor; mobility shift): ~6000 µM
CCOc1ccccc1N1CCN(Cc2coc3ccccc3c2=O)CC1  Ki (HTR1D; ligand displacement; radioligand): 0.633 µM
C[C@]12CCc3c(ccc4cc(O)ccc34)[C@@H]1CCC2=O  Ki (ksi (Comamonas testosteroni, UniProt P00947); enzyme activity; inhibitor; absorbance): 5 µM
COc1ccc(C(=O)CCN2CCN(c3ccccc3OC)CC2)cc1  Ki (HTR1D; ligand displacement; radioligand): 0.062 µM
C[C@H](NC(=O)[C@@H](CCC(=O)O)NC(=O)CN1CCN(CC(=O)O)CCN(CC(=O)O)CCN(CC(=O)O)CC1)C(=O)N[C@@H](Cc1ccc(O)cc1)C(=O)NCC(=O)N[C@@H](Cc1c[nH]c2ccccc12)C(=O)N[C@H](C(=O)N[C@@H](CC(=O)O)C(=O)N[C@@H](Cc1cccc2ccccc12)C(N)=O)c1ccccc1  IC50 (Gastrin/cholecystokinin type B receptor (Rattus norvegicus, UniProt P30553); ligand displacement; radioligand): 0.0568 µM
CC(C)C[C@@H]1C(=O)N[C@H]([C@@H](C)O)C(=O)N[C@H](C)[C@@H](C)C(=O)O[C@@H](Cc2ccccc2)C(=O)N(C)[C@@H](C(C)C)C(=O)N2CCC[C@H]2C(=O)N(C)[C@H](Cc2ccccc2)C2=N[C@@H](CS2)C(=O)N[C@H](C)C2=N[C@@H](CS2)C(=O)N1C  IC50 (Dipeptidyl peptidase 8; enzyme activity; inhibitor): 16.6 µM
C[C@@]1(F)[C@H](O)[C@@H](COP(=O)(O)OP(=O)(O)OP(=O)(O)O)O[C@H]1n1ccc(=O)[nH]c1=O  IC50 (DNA polymerase subunit gamma-1 (POLG, Homo sapiens, UniProt P54098); enzyme activity; inhibitor): > 100 µM
O=C(NO)c1ccccc1  IC50 (Histone deacetylase 6, CD2 (hdac6, Danio rerio, UniProt F8W4B7); enzyme activity; inhibitor; fluorescence): 3.42 µM
COc1ccccc1N1CCN(Cc2coc3c(Cl)cc(Cl)cc3c2=O)CC1  Ki (HTR1D; ligand displacement; radioligand): 2.06 µM
O=C(CCCCCCNC(=O)c1cnc(N(c2ccccc2)c2ccccc2)nc1)NO  EC50 (ATP-dependent translocase ABCB1 (ABCB1, Homo sapiens, UniProt P08183); ATPase activity; activator; cell membranes): ~7.5 µM
